From ChEMBL document CHEMBL3779840, “Discovery of 2-((3-Amino-4-methylphenyl)amino)-N-(2-methyl-5-(3-(trifluoromethyl)benzamido)phenyl)-4-(methylamino)pyrimidine-5-carboxamide (CHMFL-ABL-053) as a Potent, Selective, and Orally Available BCR-ABL/SRC/p38 Kinase Inhibitor for Chronic Myeloid Leukemia” (J Med Chem, 2016)
The source made the active and inactive calls. The calls are words filed in the database; no cut-off is given here.

Tested on: K562
Experiment: Antiproliferative activity against human K562 cells xenografted in nu/nu mouse at 25 and 50 mg/kg/day, qd administered through oral gavage measured after 16 days by hematoxylin/eosin staining-based assay
Assay type: functional, organism-based
How it was run: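 Female nu/nu mice bore established K562 xenografts and received daily oral dosing at 25.0 or 50.0 mg/kg/d, or vehicle, starting when tumors reached 200 to 400 mm3, for 16 days. Groups had 5 animals; data are mean ± SEM. Tumor size and body weight were normalized to initial values, and final tumor weight was recorded. Tumor tissue was stained with HE, Ki-67 and TUNEL.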

Question: How did the Activity turn out when `CNc1nc(Nc2ccc(C)c(N)c2)ncc1C(=O)Nc1cc(NC(=O)c2cccc(C(F)(F)F)c2)ccc1C` was run?
Answer: Its Activity is “Active”.
